The record followed here is ChEMBL document CHEMBL1140738, “New trisubstituted 1,2,4-triazole derivatives as potent ghrelin receptor antagonists. 3. Synthesis and pharmacological in vitro and in vivo evaluations” (J Med Chem, 2008).

Each structure is given as a SMILES string. Activity calls are given as the source filed them. The rule behind the calls is not given here.

In assay [1] the target is T1, Growth hormone secretagogue receptor type 1 (Homo sapiens, UniProt Q92847). Description: Displacement of 125I]-His9-ghrelin from human GHSR1a expressed in LLCPK1 cells. The assay is classed as cell-based, LLC-PK1. The procedure, abridged: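 Competition binding with membranes from LLC PK-1 cells transiently transfected with human GHS-R1a, incubated with 125I-His9-ghrelin and increasing concentrations of compound.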
Background: In a radioligand displacement assay an active substance lowers the binding of a labelled ligand.

Assay [2] concerns Rattus norvegicus. The assay is described as follows: Inhibition of hexarelin induced food intake in rat at 80 ug/kg, sc. The assay is classed as functional.
Assay [3] has as its system Rattus norvegicus. Description: Inhibition of hexarelin induced food intake per 100 gm of body weight in rat at 80 ug/kg, sc after 6 hrs. It is filed as functional. In a few lines: (§1)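 Rats dosed subcutaneously with compound (160 µg/kg alone, or graded 20, 80, 160, 320 µg/kg) with or without hexarelin 80 µg/kg sc. Cumulative food intake at 2 and 6 h expressed as g food per 100 g body weight; % variation versus hexarelin at 6 h = 100 × (compound+hexarelin − hexarelin)/hexarelin.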

Assay [4] deals with T1, Growth hormone secretagogue receptor type 1. Description: Antagonist activity at GHSR1a expressed in CHO cells assessed as inhibition of ghrelin induced accumulation of intracellular calcium. The assay is classed as functional, cell-based. The procedure, abridged: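 Antagonism measured in CHO cells transiently transfected with GHS-R1a: ghrelin dose-response curves of [Ca2+]i accumulation (fluorescence) run in the presence of various concentrations of test compound.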

The test system of assay [5] is Rattus norvegicus. Description: Inhibition of hexarelin induced food intake in rat at 20 ug/kg, sc. It is filed as functional.
Assay [6] relates to Rattus norvegicus. The assay is described as follows: Inhibition of hexarelin induced food intake per 100 gm of body weight in rat at 20 ug/kg, sc after 6 hrs. It is filed as functional. The procedure, abridged:
as §1

Assay [7] has as its target Vasopressin V1a receptor (Homo sapiens) (UniProt P37288). Description: Binding affinity at vasopressin 1a receptor at 10 uM.
Assay [8] concerns the target Substance-P receptor (Homo sapiens) (UniProt P25103). The assay is described as follows: Binding affinity at tachykinin 2 receptor at 10 uM.
In assay [9] the test system is Rattus norvegicus. The assay is described as follows: Inhibition of hexarelin induced food intake per 100 gm of body weight in rat at 20 ug/kg, sc after 2 hrs. It is filed as functional. In a few lines: as §1
Assay [10] has as its system Rattus norvegicus. The assay is described as follows: Inhibition of hexarelin induced food intake per 100 gm of body weight in rat at 320 ug/kg, sc after 6 hrs. It is filed as functional. In a few lines: as §1
Assay [11] addresses T1, Growth hormone secretagogue receptor type 1. The assay is described as follows: Agonist activity at GHSR1a expressed in CHO cells assessed as accumulation of intracellular calcium level at 10 uM relative to ghrelin. It is filed as functional, cell-based. The procedure, abridged:
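CHO cells transiently expressing GHS-R1a; intracellular Ca2+ accumulation read as fluorescence output. Increasing agonist concentrations were tested for dose-response; single-point activation at 10^-5 M is expressed as percent of the maximal response to ghrelin at 10^-7 M (100%).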

Assay [12] concerns Rattus norvegicus. Description: Inhibition of hexarelin induced food intake per 100 gm of body weight in rat at 160 ug/kg, sc after 2 hrs. It is filed as functional. In a few lines:
as §1

Assay [13] has as its target T2, Cholecystokinin receptor type A (Homo sapiens) (UniProt P32238).
T2 sequence (whole entry): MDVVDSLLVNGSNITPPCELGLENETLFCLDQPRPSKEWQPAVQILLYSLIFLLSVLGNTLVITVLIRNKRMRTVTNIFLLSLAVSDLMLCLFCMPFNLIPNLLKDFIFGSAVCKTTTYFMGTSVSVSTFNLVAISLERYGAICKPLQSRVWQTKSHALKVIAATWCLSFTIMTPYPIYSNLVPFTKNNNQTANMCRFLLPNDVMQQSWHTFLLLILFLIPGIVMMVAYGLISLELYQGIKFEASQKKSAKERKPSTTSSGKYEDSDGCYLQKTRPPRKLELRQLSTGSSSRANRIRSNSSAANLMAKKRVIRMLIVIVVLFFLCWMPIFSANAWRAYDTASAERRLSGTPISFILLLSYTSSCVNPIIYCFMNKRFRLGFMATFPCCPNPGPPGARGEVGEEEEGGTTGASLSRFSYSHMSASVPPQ
Description: Binding affinity at CCK1 receptor at 10 uM.

In assay [14] the test system is Rattus norvegicus. Description: Inhibition of hexarelin induced food intake per 100 gm of body weight in rat at 160 ug/kg, sc after 6 hrs. The assay is classed as functional. In a few lines: as §1
Assay [15] concerns Rattus norvegicus. The assay is described as follows: Effect on growth hormone secretion in infant rat at 80 ug/kg, sc at 160 ug/kg, sc in presence of hexarelin. The assay is classed as functional. In a few lines: (§2)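 Infant rats given sc injection of compound at 160 µg/kg and/or hexarelin at 80 µg/kg; plasma rat GH measured (ng/mL).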
Assay [16] deals with Motilin receptor (Homo sapiens) (UniProt O43193). Description: Binding affinity at motilin receptor at 10 uM.
The test system of assay [17] is Rattus norvegicus. Description: Inhibition of hexarelin induced food intake per 100 gm of body weight in rat at 80 ug/kg, sc after 2 hrs. The assay is classed as functional. The procedure, abridged:
as §1

The test system of assay [18] is Rattus norvegicus. Description: Inhibition of hexarelin induced food intake per 100 gm of body weight in rat at 320 ug/kg, sc after 2 hrs. It is filed as functional. In a few lines: as §1
In assay [19] the test system is Rattus norvegicus. The assay is described as follows: Effect on growth hormone secretion at 160 ug/kg, sc. The assay is classed as functional. The procedure, abridged: as §2

T1 sequence (Q92847 whole entry): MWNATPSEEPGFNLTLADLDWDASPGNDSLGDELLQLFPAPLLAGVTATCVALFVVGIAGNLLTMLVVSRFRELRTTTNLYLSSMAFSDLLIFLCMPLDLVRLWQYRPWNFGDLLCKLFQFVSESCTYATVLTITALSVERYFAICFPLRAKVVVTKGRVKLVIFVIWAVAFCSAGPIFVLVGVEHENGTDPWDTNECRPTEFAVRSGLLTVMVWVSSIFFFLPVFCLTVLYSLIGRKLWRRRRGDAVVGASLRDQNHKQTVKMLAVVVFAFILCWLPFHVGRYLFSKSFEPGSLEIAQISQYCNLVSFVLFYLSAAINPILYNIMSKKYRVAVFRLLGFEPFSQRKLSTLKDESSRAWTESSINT
Sequence of Vasopressin V1a receptor (Homo sapiens) (P37288 whole entry, looked up): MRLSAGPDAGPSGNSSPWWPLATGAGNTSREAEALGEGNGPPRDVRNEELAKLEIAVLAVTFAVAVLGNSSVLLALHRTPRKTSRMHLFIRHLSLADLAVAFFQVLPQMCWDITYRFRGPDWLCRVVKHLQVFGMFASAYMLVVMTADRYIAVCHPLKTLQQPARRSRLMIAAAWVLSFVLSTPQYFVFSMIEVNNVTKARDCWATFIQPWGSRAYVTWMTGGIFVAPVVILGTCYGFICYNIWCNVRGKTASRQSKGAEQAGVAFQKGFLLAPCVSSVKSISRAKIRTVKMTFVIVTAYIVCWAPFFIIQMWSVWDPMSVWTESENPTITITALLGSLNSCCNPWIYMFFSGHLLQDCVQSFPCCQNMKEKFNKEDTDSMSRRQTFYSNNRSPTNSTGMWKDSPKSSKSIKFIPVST
Sequence of Motilin receptor (Homo sapiens) (O43193 whole entry): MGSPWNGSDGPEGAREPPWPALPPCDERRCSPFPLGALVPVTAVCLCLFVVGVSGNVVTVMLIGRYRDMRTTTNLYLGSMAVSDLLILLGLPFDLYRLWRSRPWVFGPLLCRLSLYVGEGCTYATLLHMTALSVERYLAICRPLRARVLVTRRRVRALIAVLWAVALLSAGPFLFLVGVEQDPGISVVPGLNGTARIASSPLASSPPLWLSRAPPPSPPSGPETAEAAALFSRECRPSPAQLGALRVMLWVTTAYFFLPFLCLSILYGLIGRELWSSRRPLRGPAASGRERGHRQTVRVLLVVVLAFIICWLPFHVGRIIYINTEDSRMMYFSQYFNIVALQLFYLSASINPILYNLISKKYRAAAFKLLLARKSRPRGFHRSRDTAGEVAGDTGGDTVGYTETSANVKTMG
Sequence of Substance-P receptor (Homo sapiens) (P25103 whole entry): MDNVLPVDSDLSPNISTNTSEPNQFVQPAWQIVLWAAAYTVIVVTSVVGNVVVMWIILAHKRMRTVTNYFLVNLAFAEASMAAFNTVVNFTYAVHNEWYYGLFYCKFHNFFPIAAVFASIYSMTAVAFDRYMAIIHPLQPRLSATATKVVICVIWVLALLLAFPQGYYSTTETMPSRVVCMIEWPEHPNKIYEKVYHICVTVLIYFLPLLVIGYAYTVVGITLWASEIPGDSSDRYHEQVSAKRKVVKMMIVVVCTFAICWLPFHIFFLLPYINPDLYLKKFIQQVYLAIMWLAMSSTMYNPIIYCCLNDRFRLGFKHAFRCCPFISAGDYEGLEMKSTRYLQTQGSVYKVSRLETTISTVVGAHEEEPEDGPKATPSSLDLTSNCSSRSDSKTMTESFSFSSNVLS

In general, IC50 refers to the midpoint of a concentration-inhibition curve. Read a high IC50 as lower potency. The inhibition in vivo is the change of the read-out against control, counted positive when it falls. What is called Kb is the equilibrium dissociation constant of an antagonist, usually derived from a functional assay. Turning to `COc1ccc(Cn2c(CCc3ccccc3)nnc2[C@@H](Cc2c[nH]c3ccccc23)NC(=O)c2ccccn2)c(OC)c1`, the IC50 in assay [1] amounted to 1.1 nM. In addition, in assay [2], the inhibition in vivo at 0.08 mg/kg was -98%. Further, the Activity in assay [3] came out at 0.02 g; in assay [6], 0.56 g; in [9] it was 0.56 g; in assay [10] it was 1.23 g; in assay [11], 0%; in assay [12] it was 0.21 g. Also, the Activity worked out at 0.21 g in assay [14]; 138.39 ng/mL in [15]; 0.02 g in [17]; 1.23 g in assay [18]; 13.06 ng/mL in [19]. The Kb in assay [4] amounted to 25 nM. In addition, the inhibition in vivo at 0.02 mg/kg in assay [5] is -44%. The outcome in [7], in [8], in [13] and in assay [16] was Active.
